Measurements as given in ChEMBL document CHEMBL1133321, “Synthesis of conformationally constrained analogues of KN62, a potent antagonist of the P2X7-receptor” (Bioorg Med Chem Lett, 2000).

Key:
[1] = Inhibition of ATP-stimulated [Ca2+] influx into macrophages loaded with fluorescent indicator fura-2-acetoxymethyl at 50 nM concentration of compound; assay type: functional; details: Homo sapiens
In short: (§1)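 Washed human macrophage cells (10⁶/mL) in HEPES-buffered saline were loaded with fura-2 acetoxymethyl ester for 20 min at 37 °C in the dark, in a stirred cuvette. Cells were preincubated with compound at the stated single concentration for 5 min at 37 °C before ATP stimulation. Ca²⁺ influx was read as the 340:380 nm excitation ratio at 500 nm emission, as percent inhibition. Three repeats.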

[2] = Inhibition of ATP-stimulated [Ca2+] influx into macrophages loaded with fluorescent indicator fura-2-acetoxymethyl at 500 nM concentration of compound; assay type: functional; details: Homo sapiens; in short: as §1
[3] = Inhibition of ATP-stimulated [Ca2+] influx into macrophages loaded with fluorescent indicator fura-2-acetoxymethyl at 1000 nM concentration of compound; assay type: functional; details: Homo sapiens
P2X purinoceptor 7 = target: T1, P2X purinoceptor 7 (Homo sapiens, UniProt Q99572); experiment: Inhibitory concentration was evaluated against P2X purinoceptor 7
T1 sequence (Q99572 whole entry): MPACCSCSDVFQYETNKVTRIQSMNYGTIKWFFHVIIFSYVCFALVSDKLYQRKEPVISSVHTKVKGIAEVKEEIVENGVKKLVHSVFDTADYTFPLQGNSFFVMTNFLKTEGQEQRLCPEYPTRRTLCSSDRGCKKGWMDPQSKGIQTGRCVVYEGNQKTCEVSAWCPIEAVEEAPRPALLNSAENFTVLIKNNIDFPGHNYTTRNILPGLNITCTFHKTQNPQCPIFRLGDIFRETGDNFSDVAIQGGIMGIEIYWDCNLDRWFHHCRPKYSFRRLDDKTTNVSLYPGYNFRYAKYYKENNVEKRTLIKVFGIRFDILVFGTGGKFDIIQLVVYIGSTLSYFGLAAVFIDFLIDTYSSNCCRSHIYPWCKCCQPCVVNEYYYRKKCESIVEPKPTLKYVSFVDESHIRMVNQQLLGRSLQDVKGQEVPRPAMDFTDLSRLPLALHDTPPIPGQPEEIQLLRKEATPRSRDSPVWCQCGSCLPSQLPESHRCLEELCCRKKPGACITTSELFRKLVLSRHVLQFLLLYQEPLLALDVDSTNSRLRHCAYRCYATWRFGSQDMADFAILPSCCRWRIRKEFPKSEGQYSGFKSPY
In short: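 Human macrophage cells (10⁶/mL, washed, in HEPES-buffered saline) were fura-2-AM loaded for 20 min at 37 °C in the dark. Compounds (25–500 nM) were preincubated 5 min at 37 °C before ATP-stimulated Ca²⁺ influx was measured fluorimetrically (340:380 nm excitation ratio, 500 nm emission). IC50 is the mean from dose-response curves of at least three experiments.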

O=C([C@@H]1Cc2ccc(OS(=O)(=O)c3cccc4cnccc34)cc2CN1S(=O)(=O)c1cccc2cnccc12)N1CCN(c2ccccc2)CC1
inhibition at 0.05 µM [1]: 1.66%
inhibition at 0.5 µM [2]: 34.5%
inhibition at 1 µM [3]: 25.8%

CN([C@@H](Cc1ccc(OS(=O)(=O)c2cccc3cnccc23)cc1)C(=O)N1CCN(c2ccccc2)CC1)S(=O)(=O)c1cccc2cnccc12
IC50 (P2X purinoceptor 7): 13.4 nM
inhibition at 0.05 µM [1]: 94.4%
inhibition at 0.5 µM [2]: 100%
inhibition at 1 µM [3]: 100%

O=C([C@@H]1Cc2ccc(OS(=O)(=O)c3cccc4cccnc34)cc2CN1S(=O)(=O)c1cccc2cccnc12)N1CCN(c2ccccc2)CC1
inhibition at 0.05 µM [1]: 6.9%
inhibition at 0.5 µM [2]: 3.4%
inhibition at 1 µM [3]: 0%

O=C([C@@H]1Cc2ccc(OS(=O)(=O)c3cccc4ccccc34)cc2CN1S(=O)(=O)c1cccc2ccccc12)N1CCN(c2ccccc2)CC1
inhibition at 0.05 µM [1]: 0%
inhibition at 0.5 µM [2]: 0%
inhibition at 1 µM [3]: 0%

O=C([C@@H]1Cc2ccc(OS(=O)(=O)c3cccc4ncccc34)cc2CN1S(=O)(=O)c1cccc2ncccc12)N1CCN(c2ccccc2)CC1
inhibition at 0.05 µM [1]: 59%
inhibition at 0.5 µM [2]: 72.4%
inhibition at 1 µM [3]: 66%
